Screens deposited in PubChem by Sanford-Burnham Center for Chemical Genomics.
CXCR6 inh: inhibitors of human CXCR6 receptor; 0.36% of 360,000 active; inhibition, % at 20 µM; O00574; AID 602244; CHO-K1 PathHunter CXCR6 beta-arrestin, luminescence; in the data active = inhibition above about 34%, passing the limit was not always enough;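 note: antagonist mode with CXCL16 agonist at 10 nM final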
Target sequence (O00574 whole entry, looked up): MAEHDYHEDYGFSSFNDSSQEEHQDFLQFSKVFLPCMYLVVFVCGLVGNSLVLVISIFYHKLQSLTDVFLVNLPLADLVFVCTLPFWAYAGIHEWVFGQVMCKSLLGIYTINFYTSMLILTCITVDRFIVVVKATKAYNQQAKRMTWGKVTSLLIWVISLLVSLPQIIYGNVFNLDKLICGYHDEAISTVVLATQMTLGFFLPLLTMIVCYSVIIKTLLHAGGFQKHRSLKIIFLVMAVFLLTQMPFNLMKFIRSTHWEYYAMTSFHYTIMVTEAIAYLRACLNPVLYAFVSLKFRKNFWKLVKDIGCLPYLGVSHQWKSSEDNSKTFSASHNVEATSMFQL
APJ antagonist: antagonists of human APJ apelin receptor. 0.32% of 330,000 active. P35414. inhibition, % at 20 µM. CHO-K1 APJ beta-arrestin complementation, luminescence;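 active = inhibition above about 40% at 20 µM, limit read from the data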;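 note: cells challenged with 10 nM apelin-13 agonist together with compound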
CCR6 antag: antagonists of human CCR6 receptor | 0.49% of 340,000 active | AID 493098 | CHO-K1 CCR6 PathHunter beta-arrestin, luminescence, CCL20-stimulated | inhibition, % at 20 µM | P51684;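 active = compounds whose inhibition of the agonist-driven luminescence signal at 20 µM reaches about 50%, limit read from the data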;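 note: cells stimulated with CCL20 at 14 nM final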
EBI2 antag: blocks human EBI2 receptor beta-arrestin signaling; AID 651636; P32249; inhibition, % at 5 µM; 0.81% of 360,000 active; EBI2 beta-arrestin recruitment, luminescence, 7a,25-OHC stimulated; in the data active = inhibition above about 38%;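 note: enzyme fragment complementation signal reports receptor beta-arrestin coupling in cells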
APJ agonist: agonists of human APJ apelin receptor | P35414 | CHO-K1 APJ PathHunter beta-arrestin, luminescence; 0% DMSO wells, 100% apelin | activation, % at 20 µM | 0.11% of 330,000 active | AID 2520;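 active = activation more than six SD over the plate average, tested at 20 µM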
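Material: CHO-K1 APJ beta-arrestin complementation cell line; Input: cell density 1000 per well; Incubation: compound stimulation 90 min at 25 °C, detection 60 min; Signal: luminescence from split beta-galactosidase complementation, Galacton Star/Emerald II substrate; Controls: DMSO-only wells as negative, 10 nM Apelin-13 as positive control.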
Numbers stand for hits; . = inactive; / = not tested or not shown. Hits are enriched below; roughly 1.5% of the tested compounds scored in any of these assays.

SMILES | CXCR6 inh | APJ antagonist | CCR6 antag | EBI2 antag | APJ agonist
Cc1ccc(-c2noc(CSc3nnc(Cc4ccccc4)n3-c3ccc(Cl)cc3)n2)cc1 | . | . | . | . | .
CCOC(=O)C1(C)CCN1C(=O)c1ccc(Cl)nc1 (configuration not stated) | . | / | / | . | /
CCN(CC)c1ccc(/C=C2\C(=O)N(c3nnc(C)c(=O)[nH]3)N=C2C)cc1 | . | . | . | 62.6 | .
CCOC(=O)/C(=C/c1ccc(N2CCC(c3ccccc3)=N2)cc1)C(C)=O | . | / | . | 49.4 | /
COC(=O)[C@@H]1[C@@H](C#N)C2(c3ccccc3-c3ccccc32)N(c2ccc(Cl)cc2)N1C#N | 51.5 | . | . | . | .
O=C(N/N=C/c1cccc([N+](=O)[O-])c1O)c1cccs1 | . | . | 64 | . | .
COc1ccnc(CSC(N)=Nc2cccc(C(F)(F)F)c2)c1 | . | / | 53.5 | . | /
CCN(CC)c1ccc(/C=N/N=C(c2ccccc2)c2ccccc2)c(O)c1 | . | . | . | 66 | .
Cc1ccc(-c2cc(-c3ccc(Cl)cc3)c(C#N)c(N)n2)o1 | . | . | 86 | . | .
CC(/C=N/n1c(-c2ccc(Cl)cc2)n[nH]c1=S)=C\c1ccco1 | . | . | . | . | .
CCN1/C(=C/C(C)=C/c2sc3ccccc3[n+]2CC)Sc2ccccc21 | 57 | 56 | 62 | . | .
O=C(NC(=S)N1CCN(c2ccc(Cl)cc2[N+](=O)[O-])CC1)c1ccco1 | . | . | . | . | .
c1ccc(C2=NN(c3ccccc3)CC2)cc1 | . | . | . | . | .
CCCCn1nnnc1C(c1cc2ccccc2o1)N(C)Cc1ccccc1 (configuration not stated) | . | / | / | . | /
COc1cc(/C=C2/C(=O)NN(c3ccccc3)C2=O)cc(Br)c1O | . | . | . | . | .
COc1ccc2ccccc2c1C=NN1CCCCC1 | . | / | / | . | /
Cn1nnnc1N=N/C(=N/Nc1ccccc1)c1ccccc1 | 44.4 | . | 86.9 | . | .
Cc1c(Cl)cc(-n2cnnn2)cc1[N+](=O)[O-] | . | . | . | . | .
CC(C)NC(=O)CN1CCN(C(c2ccnc3ccccc23)c2nnnn2-c2ccc3c(c2)OCCO3)CC1 (configuration not stated) | . | / | / | . | /
O=[N+]([O-])c1ccc(O)c(/C=N/NC2=NS(=O)(=O)c3ccccc32)c1 | . | . | . | . | .
COc1ccc(Cn2c(C3CC3)nc3ccc(NC(=O)c4cccnc4)cc3c2=O)cc1 | . | . | . | 53.1 | .
COc1ccc(NC(=O)c2cc(C3CCCCN3C(=O)OCc3ccccc3)on2)c(C)c1 (configuration not stated) | . | / | / | . | /
Cc1c([N+](=O)[O-])cc(N2C(=O)C=CC2=O)cc1[N+](=O)[O-] | 52.0 | / | / | . | /
COc1ccc(C2=CC(=O)C[C@H](c3ccc4c(c3)OCO4)C2)cc1 | . | . | . | . | .
NC(=S)N/N=C/c1ccc(C23CC4CC(CC(C4)C2)C3)cc1 | / | . | 65.5 | / | .
SMILES | CXCR6 inh | APJ antagonist | CCR6 antag | EBI2 antag | APJ agonist
CC(=O)Nc1ccc(Nc2c3c4c(cccc4n(C)c2=O)C(=O)c2ccccc2-3)cc1 | . | . | 52.0 | . | .
O=C(ONc1ccc(N=NC(=O)c2ccccc2O)cc1)c1ccccc1 | . | . | 56.3 | . | .
NS(=O)(=O)c1ccc(NC(=O)COC(=O)c2ccc([N+](=O)[O-])s2)cc1 | . | . | . | . | 17.5
CCCc1ncc(CN2CCCCC2C(=O)Nc2ccc(Oc3ccccc3)nc2)cn1 (configuration not stated) | . | . | . | . | .
CCOC(=O)Cn1c(=NC(=O)c2ccc([N+](=O)[O-])s2)sc2ccccc21 | . | . | 54 | . | .
COc1cc(C(=O)N2CCN(C(=O)c3ccccc3)CC2)cc(OC)c1OC | . | . | . | . | .
Cc1cccc2cc(C#N)c(SCC(=O)N3CC(=O)Nc4ccccc43)nc12 | . | . | . | 57.0 | .
Cc1ccccc1NC(=S)NC(=O)c1cc(-c2ccccc2)nc2ccccc12 | . | . | 56 | . | .
Cc1c(N=NC2=C(O)CC(C)(C)CC2=O)c(=O)n(-c2ccccc2)n1C | 60.6 | . | / | . | .
O=C(CCc1ccc(S(=O)(=O)N2CCOCC2)cc1)N1CCCC1 | . | . | . | . | .
Cc1cc(C)c(N=C2C(=O)Nc3ccccc32)c(C)c1 | . | . | . | . | .
Cc1ccccc1C1=C/C(=C(\SS/C(C(=O)c2ccc(OCC(=O)O)c(Cl)c2Cl)=C2\C=C(c3ccccc3C)SS2)C(=O)c2ccc(OCC(=O)O)c(Cl)c2Cl)SS1 | . | / | 62 | . | /
O=C1NC[C@@H](CCCCN2C[C@H](Cc3ccc(O)cc3)N(CCc3ccc(O)cc3)C(=O)C2=O)N(Cc2ccccc2)C1=O | . | / | / | . | /
CCN(CC)c1ccc2c(Cl)c(Br)c(=O)oc2c1 | . | . | . | 53.6 | .
O=C(Nc1cc(C(F)(F)F)cc(C(F)(F)F)c1)O[C@@H]1c2ccccc2[C@@H]2Cc3csc[n+]3[C@H]12 | . | / | / | . | /
COc1ccc(S(=O)(=O)Nc2cccc3c2O[C@H](CN(C)C(=O)Nc2ccc4c(c2)OCO4)[C@@H](C)CN([C@H](C)CO)C3=O)cc1 | . | . | . | . | .
Cc1ccc(N=C2C(=O)Nc3ccccc32)cc1C | . | . | 52.2 | . | .
CC(=O)Nc1ccc(-c2ccnc3c2CC(C)(C(=O)Nc2ccc(F)c(Cl)c2)O3)cc1 (configuration not stated) | . | / | / | . | /
Cc1cc(/C=N/n2c(COc3ccccc3)nc3ccccc3c2=O)c(O)c([N+](=O)[O-])c1 | . | . | . | 45.0 | .
COc1ccc(C(=O)/C=C2/C(=O)Nc3ccccc32)c(OC)c1 | . | . | . | 79.6 | .
COc1ccc(/C=C/C(=O)c2ccc(Cl)s2)cc1O | . | . | . | . | .
CCOC(=O)N1CCC(n2c(=S)[nH]c3cc(OCC)c(OCC)cc3c2=O)CC1 | . | . | . | 60 | .
C=CCc1cccc(/C=N/NC(=O)C(C)Nc2ccc(C)cc2)c1O (configuration not stated) | . | . | . | 40.9 | .
O=C(N[C@H](CO)c1ccccc1)[C@H]1O[C@@H](n2ccc(=O)[nH]c2=O)[C@H](O)[C@@H]1O | . | / | / | . | /
Cc1cc(/C=C\c2ccc3cc(N(C)C)ccc3[n+]2C)c(C)n1-c1ccccc1 | . | . | 51.4 | . | .
CC(=O)C1=CCC(c2ccccc2)N(S(=O)(=O)c2ccccc2)C1 (configuration not stated) | . | / | / | . | /
O=C1/C(=C\c2ccc(O)cc2)SC(=S)N1/N=C/c1ccc(O)cc1 | 47.1 | . | 66.2 | . | .
CCC(=O)OCOc1ccc(/C=C2/CCC(CN(C)C)C2=O)cc1 (configuration not stated) | 82 | / | 90 | . | /
